The source made the active and inactive calls. No cut-off for these calls is given here.
How the values were obtained:
[1] = system: Nucleic Acid; test: Induction of Escherichia coli [5'-32P]-end labeled 64-nucleotide hairpin DNA base pair of pBR322 DNA cleavage using bromophenol blue and xylene cyanol FF at 5 to 20 uM after 30 mins by phosphorimager analysis in presence of equimolar Fe2+; assay type: nucleic-acid assay
Summary of the method: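 64-nt hairpin DNA, 5'-32P-labelled with T4 polynucleotide kinase and purified on 16% polyacrylamide gel, 30,000 cpm, exposed to Fe2+ plus deglycoBLM in 50 mM Tris–HCl pH 8.0 at room temperature for 30 min. Dried, heated 90 °C 10 min in formamide loading buffer, then run on denaturing 16% polyacrylamide/7 M urea gel at 1800 V for 2.5 h.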

[2] = system: Nucleic Acid; test: Induction of Escherichia coli [5'-32P]-end labeled 158-base pair of pBR322 DNA cleavage using bromophenol blue and xylene cyanol FF at 1 to 10 uM after 30 mins by phosphorimager analysis in presence of equimolar Fe2+
[3] = system: Nucleic Acid; test: Induction of Escherichia coli supercoiled pBR322 DNA cleavage assessed as formation of nicked DNA using bromophenol blue at 1 to 4 uM after 30 mins by agarose gel electrophoresis analysis in presence of equimolar Fe2+; assay type: nucleic-acid assay
[4] = system: Nucleic Acid; test: Induction of Escherichia coli [5'-32P]-end labeled 158-base pair of pBR322 DNA cleavage at G12 site using bromophenol blue and xylene cyanol FF at 1 to 10 uM after 30 mins by phosphorimager analysis in presence of equimolar Fe2+; assay type: nucleic-acid assay
Summary of the method: (§1)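 158-bp pBR322 restriction fragment (HindIII cut, dephosphorylated, 5'-32P-labelled with T4 polynucleotide kinase, EcoRV cut), 30,000 cpm, treated with Fe2+ plus deglycoBLM in 50 mM Tris–HCl pH 8.0 at room temperature for 30 min. Supernatant removed under vacuum, pellet heated 90 °C 10 min in formamide loading buffer and chilled on ice before denaturing gel analysis.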

[5] = system: Nucleic Acid; test: Induction of Escherichia coli supercoiled pBR322 DNA cleavage assessed as formation of linear form of DNA using bromophenol blue at 4 uM after 30 mins by agarose gel electrophoresis analysis in presence of equimolar Fe2+; assay type: nucleic-acid assay
[6] = system: Nucleic Acid; test: Induction of Escherichia coli [5'-32P]-end labeled 158-base pair of pBR322 DNA cleavage at A15 site using bromophenol blue and xylene cyanol FF at 1 to 10 uM after 30 mins by phosphorimager analysis in presence of equimolar Fe2+; assay type: nucleic-acid assay; summary of the method: as §1
[7] = system: Nucleic Acid; test: Induction of Escherichia coli [5'-32P]-end labeled 158-base pair of pBR322 DNA cleavage at 5'-CG11-3' site using bromophenol blue and xylene cyanol FF at 1 to 10 uM after 30 mins by phosphorimager analysis in presence of equimolar Fe2+; assay type: nucleic-acid assay; summary of the method: as §1
[8] = system: Nucleic Acid; test: Induction of Escherichia coli [5'-32P]-end labeled 158-base pair of pBR322 DNA cleavage at 5'-CG35-3' site using bromophenol blue and xylene cyanol FF at 1 to 10 uM after 30 mins by phosphorimager analysis in presence of equimolar Fe2+; assay type: nucleic-acid assay; summary of the method: as §1
[9] = system: Nucleic Acid; test: Induction of Escherichia coli [5'-32P]-end labeled 158-base pair of pBR322 DNA cleavage at 5'-GT27-3' site using bromophenol blue and xylene cyanol FF at 1 to 10 uM after 30 mins by phosphorimager analysis in presence of equimolar Fe2+; assay type: nucleic-acid assay; summary of the method: as §1
[10] = system: Nucleic Acid; test: Induction of Escherichia coli [5'-32P]-end labeled 158-base pair of pBR322 DNA cleavage at 5'-GT14-3' site using bromophenol blue and xylene cyanol FF at 1 to 10 uM after 30 mins by phosphorimager analysis in presence of equimolar Fe2+; assay type: nucleic-acid assay; summary of the method: as §1
[11] = system: Nucleic Acid; test: Induction of Escherichia coli [5'-32P]-end labeled 158-base pair of pBR322 DNA cleavage at 5'-GT17-3' site using bromophenol blue and xylene cyanol FF at 1 to 10 uM after 30 mins by phosphorimager analysis in presence of equimolar Fe2+; assay type: nucleic-acid assay; summary of the method: as §1

| SMILES | Activity [1] | Activity [2] | Activity [3] | Activity [4] | Activity [5] | Activity [6] | Activity [7] | Activity [8] | Activity [9] | Activity [10] | Activity [11] |
| --- | --- | --- | --- | --- | --- | --- | --- | --- | --- | --- | --- |
| Cc1c(N)nc([C@H](CC(N)=O)NC[C@H](N)C(N)=O)nc1C(=O)N[C@@H](Cc1c[nH]cn1)C(=O)N[C@H](CC(C)C)[C@@H](O)[C@H](CC(C)C)C(=O)N[C@H](C(=O)NCCc1nc(-c2nc(C(=O)NCCCNCCCCNCCCN)cs2)cs1)[C@@H](C)O | Active | Active | Active | inactive | Active | inactive | – | – | – | – | – |
| Cc1c(N)nc([C@H](CC(N)=O)NC[C@H](N)C(N)=O)nc1C(=O)N[C@@H](Cc1c[nH]cn1)C(=O)N[C@H](Cc1ccccc1)[C@@H](O)[C@H](C)C(=O)N[C@H](C(=O)NCCc1nc(-c2nc(C(=O)NCCCNCCCCNCCCN)cs2)cs1)[C@@H](C)O | Active | Active | Active | inactive | Active | inactive | – | – | – | – | – |
| Cc1c(N)nc([C@H](CC(N)=O)NC[C@H](N)C(N)=O)nc1C(=O)N[C@@H](Cc1c[nH]cn1)C(=O)N[C@H](C)[C@@H](O)[C@H](C)C(=O)N[C@H](C(=O)NCCc1nc(-c2nc(C(=O)NCCCNCCCCN)cs2)cs1)[C@@H](C)O | Active | – | Active | – | – | – | – | – | – | – | – |
| Cc1c(N)nc([C@H](CC(N)=O)NC[C@H](N)C(N)=O)nc1C(=O)N[C@@H](Cc1c[nH]cn1)C(=O)N[C@H](CC1CCCCC1)[C@@H](O)[C@H](C)C(=O)N[C@H](C(=O)NCCc1nc(-c2nc(C(=O)NCCCNCCCCNCCCN)cs2)cs1)[C@@H](C)O | Active | Active | Active | inactive | Active | inactive | – | – | – | – | – |
| Cc1c(N)nc([C@H](CC(N)=O)NC[C@H](N)C(N)=O)nc1C(=O)N[C@@H](Cc1c[nH]cn1)C(=O)N[C@H](Cc1ccccc1Br)[C@@H](O)[C@H](C)C(=O)N[C@H](C(=O)NCCc1nc(-c2nc(C(=O)NCCCNCCCCNCCCN)cs2)cs1)[C@@H](C)O | Active | Active | Active | inactive | Active | inactive | – | – | – | – | – |
| Cc1ccccc1C[C@@H](NC(=O)[C@H](Cc1c[nH]cn1)NC(=O)c1nc([C@H](CC(N)=O)NC[C@H](N)C(N)=O)nc(N)c1C)[C@@H](O)[C@H](C)C(=O)N[C@H](C(=O)NCCc1nc(-c2nc(C(=O)NCCCNCCCCNCCCN)cs2)cs1)[C@@H](C)O | Active | Active | Active | inactive | – | inactive | – | – | – | – | – |
| Cc1c(N)nc([C@H](CC(N)=O)NC[C@H](N)C(N)=O)nc1C(=O)N[C@@H](Cc1c[nH]cn1)C(=O)N[C@H](C)[C@@H](O)[C@H](Cc1ccccc1)C(=O)N[C@H](C(=O)NCCc1nc(-c2nc(C(=O)NCCCNCCCCNCCCN)cs2)cs1)[C@@H](C)O | Active | Active | Active | inactive | Active | inactive | – | – | – | – | – |

Other lines, results leading:

| Activity [1] | Activity [2] | Activity [3] | Activity [4] | Activity [5] | Activity [6] | Activity [7] | Activity [8] | Activity [9] | Activity [10] | Activity [11] | SMILES |
| --- | --- | --- | --- | --- | --- | --- | --- | --- | --- | --- | --- |
| Active | – | Active | Active | – | Active | Active | Active | Active | Active | Active | CC[C@@H](C)C(NC(=O)[C@H](Cc1c[nH]cn1)NC(=O)c1nc([C@H](CC(N)=O)NC[C@H](N)C(N)=O)nc(N)c1C)[C@@H](O)[C@H](C)C(=O)N[C@H](C(=O)NCCc1nc(-c2nc(C(=O)NCCCNCCCCNCCCN)cs2)cs1)[C@@H](C)O (single isomer, unassigned) |
| Active | Active | Active | inactive | Active | inactive | – | – | – | – | – | CCCC[C@H](C(=O)N[C@H](C(=O)NCCc1nc(-c2nc(C(=O)NCCCNCCCCNCCCN)cs2)cs1)[C@@H](C)O)[C@H](O)[C@@H](C)NC(=O)[C@H](Cc1c[nH]cn1)NC(=O)c1nc([C@H](CC(N)=O)NC[C@H](N)C(N)=O)nc(N)c1C |
| Active | Active | Active | inactive | Active | inactive | – | – | – | – | – | Cc1c(N)nc([C@H](CC(N)=O)NC[C@H](N)C(N)=O)nc1C(=O)N[C@@H](Cc1c[nH]cn1)C(=O)N[C@H](C)[C@@H](O)[C@H](CC(C)C)C(=O)N[C@H](C(=O)NCCc1nc(-c2nc(C(=O)NCCCNCCCCNCCCN)cs2)cs1)[C@@H](C)O |
| Active | – | Active | – | – | – | Active | Active | Active | Active | Active | Cc1c(N)nc([C@H](CC(N)=O)NC[C@H](N)C(N)=O)nc1C(=O)N[C@@H](Cc1c[nH]cn1)C(=O)N[C@@H]([C@@H](O)[C@H](C)C(=O)N[C@H](C(=O)NCCc1nc(-c2nc(C(=O)NCCCNCCCCNCCCN)cs2)cs1)[C@@H](C)O)C(C)(C)C |
| Active | – | Active | – | – | – | Active | Active | Active | Active | Active | Cc1c(N)nc([C@H](CC(N)=O)NC[C@H](N)C(N)=O)nc1C(=O)N[C@@H](Cc1c[nH]cn1)C(=O)N[C@H](CC(C)C)[C@@H](O)[C@H](C)C(=O)N[C@H](C(=O)NCCc1nc(-c2nc(C(=O)NCCCNCCCCNCCCN)cs2)cs1)[C@@H](C)O |
